Source: PubChem (several laboratories)
Shown are actives, neighbours in structure and some others; about 2.4% of the full set was active somewhere.
EP2 modulator: modulators of human EP2 prostaglandin E2 receptor. P43116. EP2-expressing cells, cAMP HTRF FRET, PGE2 co-stimulation. induction, % at 25 µM. 0.83% of 260,000 active. AID 940;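 active = compounds whose cAMP rise, as percent of the full-agonist control response, exceeds 60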;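 note: rat C6 glioma line stably carrying human EP2 under a CMV promoter; the protocol text gives 20 µM as final concentration; 100% = response of wells given 1 µM PGE2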
Target sequence (P43116 whole entry, looked up): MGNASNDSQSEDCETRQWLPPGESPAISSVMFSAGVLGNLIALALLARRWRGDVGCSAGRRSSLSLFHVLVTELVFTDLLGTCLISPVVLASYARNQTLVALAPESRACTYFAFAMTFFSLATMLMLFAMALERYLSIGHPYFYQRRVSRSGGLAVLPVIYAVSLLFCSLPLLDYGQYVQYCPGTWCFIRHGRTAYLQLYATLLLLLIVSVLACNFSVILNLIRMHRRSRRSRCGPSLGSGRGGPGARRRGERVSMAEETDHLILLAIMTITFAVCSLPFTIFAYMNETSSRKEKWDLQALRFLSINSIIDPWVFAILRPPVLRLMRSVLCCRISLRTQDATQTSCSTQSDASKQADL
HMGR II inh: blocks class II HMG-CoA reductase of Enterococcus faecalis; purified E. faecalis HMGR, NADPH absorbance 340 nm kinetic; 0.41% of 190,000 active; inhibition, % at 10 µM;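 active = inhibition above a set limit, the median over all tested compounds plus 3 SD, cut at about 9.5% in these data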;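 note: enzyme runs in reverse so mevalonate oxidation gives rising NADPH absorbance; 0% = complete reaction with DMSO and 100% = background rate lacking mevalonate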
PGE2 EP2 inh: inhibitors of human EP2 prostaglandin E2 receptor; 0.52% of 260,000 active; C6 glioma cells expressing human EP2, cAMP TR-FRET; cells stimulated with saturating PGE2; inhibition, % at 25 µM; P43116;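 active = percent inhibition above 40 after rounding to a whole number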;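 note: rat C6 glioma host cells with rolipram phosphodiesterase inhibitor present; the protocol text gives 20 µM as final concentration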
MT stabilize HCS: stabilizes microtubules in HeLa cells. HeLa tubulin immunostaining HCS, 24 h; share of cells brighter than vehicle mean+2SD. % tubulin-high responders, % at 10 µM. 0.83% of 200,000 active;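 active = plate Z-score above 3 for both tubulin-high and condensed-nucleus cell shares, with cell loss under 80%, at 10 µM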;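 note: anti alpha tubulin signal scored within the nucleus-defined area of each cell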
Tb hexokinase: blocks Trypanosoma brucei hexokinase 1 activity. recombinant TbHK1, G6PDH-coupled NADH A340. inhibition, % at 10 µM. 0.11% of 220,000 active;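 active = inhibition of 50% or more in the single-dose primary screen; inactive = inhibition below 50%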
bCat nuc transl: beta-catenin nuclear translocation modulation | HeLa beta-catenin nuclear translocation, immunofluorescence imaging | nuclear translocation activity, % at 5 µM | 0.3% of 190,000 active;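 active = nuclear translocation activity above 50% at 5 µM, with a well cell count of 50 or more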;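 note: per-cell ratio of nuclear to cytoplasmic median beta-catenin stain intensity; plate controls were DMSO negative control for no effect and GSK-3 inhibitor IX positive control for full effect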
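Test system: HeLa cells, endogenous beta-catenin; Compound: single 5 µM dose plus 0.02–20 µM confirmation series; Times: compound exposure 24 h at 37°C; Signal: fluorescence imaging of beta-catenin antibody stain plus DAPI; Read-out: % activation, nuclear-to-cytoplasmic median beta-catenin signal ratio per cell.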
* marks the source's active call; other numbers are inactive results; . = no result shown.

SMILES | EP2 modulator | HMGR II inh | PGE2 EP2 inh | MT stabilize HCS | Tb hexokinase | bCat nuc transl
CC12CN3CC(C)(CN(C1)C3c1ccc(O)cc1O)C2O (stereo not given) | -17 | . | 14 | . | . | .
CC(=O)N(c1nc(CCl)cs1)c1ccc(C)cc1C | 62* | -8 | 10 | 4 | -2 | -3
COc1ccc(C(=O)Nc2cccc(-c3nc4cc(Cl)ccc4o3)c2)cc1OC | -111 | . | 5 | . | . | .
O=C(NC(=S)Nc1cc(-c2nc3ccccc3[nH]2)ccc1Cl)c1ccc2c(c1)OCO2 | 0 | -3 | 11 | 14* | -8 | 5
Cc1cc(-c2cncnc2C2CCCN(C(=O)C3CC=CCC3)C2)on1 (stereo not given) | -9 | . | . | . | . | .
Cc1ccc2nc(SCC(=O)NCc3ccco3)c(C#N)cc2c1 | 12 | -3 | 15 | 2 | -2 | .
CCc1ccc(NC(=O)COc2ccc(F)cc2C(=O)c2cnn(-c3ccccc3)c2)cc1 | 13 | -8 | 11 | 20* | -1 | 0
CC(C)(C)c1ccc2c(c1)C(=O)c1ccccc1C2=O | 16 | 4 | 9 | 6 | -2 | -1
CCOC(=O)Cn1nnnc1CN(Cc1ccccc1)Cc1cc2ccc(C)cc2[nH]c1=O | 3 | . | 14 | . | . | .
CC(C)C1C(C#N)=C(N)Oc2n[nH]c(-c3ccc4ccccc4c3)c21 (stereo not given) | -33 | -3 | 133* | 32* | -10 | -7
Cc1cc(=Nc2ccc3c(c2)c(N)cc(C)[n+]3C)nc(N)n1C | 20 | . | 42* | . | . | .
Cc1ccccc1N1CCN(C2=NC(=O)/C(=C\c3cccs3)S2)CC1 | 51 | -7 | 12 | 9.4* | -6 | 0
CCO[P@]1(=O)OC[C@@H]2O[C@H](n3cnc4c(N)ncnc43)[C@H](O)[C@H]2O1 | 101* | . | 4 | . | . | .
CCOCc1c(C(=O)NC2=Nc3ccccc3NC(CC)=C2C(=O)OCC)oc2ccccc12 | 39 | 2 | 11 | 20* | 0 | -1
S=C1NCN2CCN(CC2)CNC(=S)C(=S)NCN2CCN(CC2)CNC1=S | -4 | . | 48* | . | . | .
c1ccc2c(c1)C(=Nc1ccc(N=C3c4ccccc4-c4ccccc43)cc1)c1ccccc1-2 | -8 | . | 45* | . | . | .
C(=C\c1ccccc1)/CNCC1CCCO1 (stereo not given) | 29 | 11* | 3 | 5 | -1 | 0
COc1ccc(CC(=O)N2CCn3c(nnc3C3CC3)C2)cc1OC | -11 | . | . | . | . | .
Cc1cccc(S(=O)(=O)N2CCC(CO)(Cc3ccccc3)CC2)c1 | -74 | -1 | 12 | 4 | -5 | 0
CCc1nnc(NC(=O)/C=C/c2ccco2)s1 | 7 | -1 | 5 | 4 | -62 | -3
CCOc1ccc(NC(=O)/C=C/c2ccccc2)c([N+](=O)[O-])c1 | 4 | -1 | 8 | 24* | -5 | 10
C=C(C)COc1ccc(-c2n[nH]c(C)c2-c2ccc(OC)cc2)c(O)c1 | -26 | -2 | 4 | 30* | 4 | 6
O=C(CSc1ncnc2c1sc1nc3ccccc3cc12)c1ccccc1 | 0 | . | 8 | . | . | .
CCOc1ccccc1N1CC(O)=C(c2nc3ccccc3s2)C1=N | -24 | 0 | 19 | 28* | -15 | 10
COc1ccc(OC)c(NS(=O)(=O)c2ccc(N3CCCC3=O)cc2)c1 | -25 | 2 | 17 | 22* | -9 | 147*
SMILES | EP2 modulator | HMGR II inh | PGE2 EP2 inh | MT stabilize HCS | Tb hexokinase | bCat nuc transl
O=C(Cn1nc(-c2ccccc2)c2ccccc2c1=O)Nc1ccc(F)cc1 | -6 | . | 8 | . | -12 | 2
COc1ccccc1CN(Cc1cc2ccc(C)c(C)c2[nH]c1=O)C(=O)C1CCCCC1 | 12 | . | 13 | . | . | .
COc1ccccc1NC(=O)Cn1cnc2c(cnn2-c2ccccc2)c1=O | -32 | 12* | 4 | 4 | 32 | 0
CCOc1ccccc1N1CCN(C(=O)CC(C)(C)C)CC1 | 3 | 11* | 10 | 2 | 2 | -4
CO/N=C/NC(=O)NOCc1ncc(C(F)(F)F)cc1Cl | 28 | -3 | -6 | 2 | -4 | 7
COCCCN(C(=O)CCC(=O)O)c1nc(-c2ccc(OC)cc2)cs1 | -17 | . | 5 | . | . | .
CNS(=O)(=O)c1ccc2ccccc2c1 | -15 | . | 3 | . | -13 | 0
CS(=O)(=O)N1CCCc2cc(C(O)CN3CCN(C4CCCC4)C(=O)C3)ccc21 (stereo not given) | -2 | . | 5 | . | . | .
O=C(CSc1nc(-c2ccco2)cc(C(F)(F)F)n1)Nc1cccnc1 | -20 | 3 | 8 | 58* | -29 | -3
CCC(c1nnnn1C(C)(C)C)N(Cc1ccco1)Cc1cc2cc(C)ccc2[nH]c1=O (stereo not given) | 59 | . | 9 | . | . | .
Nc1ncnc2c1ncn2[C@@H]1O[C@H](CO)[C@H](O)C1O (stereo not given in full) | 13 | . | 8 | . | . | .
Cc1ccsc1C(=O)C1CCCN(Cc2cc(F)ccc2-n2cccn2)C1 (stereo not given) | 40 | 18* | 4 | 3 | -3 | -2
c1cncc(-c2noc(C34CC5CC(CC(C5)C3)C4)n2)c1 | 63* | 1 | 8 | 2 | -2 | .
COc1cccc(NC(=O)C2CC(=O)N(C)C(=Nc3cccc(F)c3)S2)c1 (stereo not given) | -43 | -1 | 7 | 5 | -1 | -1
Cc1ccc(Cn2nnc3c(=O)n(CC(=O)NCc4ccco4)cnc32)cc1 | 31 | 20* | 11 | 5 | 4 | 5
Cc1cccc(NC(=O)c2cc(NC(=O)C3CCCCC3C(=O)O)ccc2N2CCCCC2)c1 (stereo not given) | 37 | 3 | 9 | 3 | 4 | 0
O=C1COc2ccc(S(=O)(=O)N3CCC(NC(=O)C4CCCC4)CC3)cc2N1 | -3 | . | 5 | . | . | .
COC(=O)c1cccc(S(=O)(=O)N(CCCO)Cc2cc3cc(C)ccc3[nH]c2=O)c1 | -18 | . | 9 | . | . | .
COc1ccc(CN(Cc2cccn2C)S(=O)(=O)c2ccc(C)cc2)cc1 | 72* | . | 7 | . | 0 | 1
CC(C)CCOc1ccccc1C(N)=O | 8 | 9.7* | 1 | 1 | 0 | 0
CC1(C)Cc2cccc(OCC(=O)NC3CC3)c2O1 | -14 | -8 | 4 | 1 | 2 | -3
CC1(C)Cc2c(sc3[nH]c(=S)n(Cc4ccco4)c(=O)c23)CO1 | 37 | 0 | 40* | 3 | -24 | 0
Cc1ccc2[nH]c(=O)c(CN(Cc3cccs3)Cc3nnnn3C3CCCC3)cc2c1 | 75* | . | 15 | . | . | .
